Assay outcomes from PubChem BioAssay.
The list is not random: actives were taken first. Their share in the collection is about 1.7%.
IDE cell inh = inhibits human insulin-degrading enzyme in HEK cells; P14735; FAbetaB cleavage, fluorescence polarization; inhibition, % at 5.59 µM; actives 0.41% (n = 320,000);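 active = percent inhibition above the average of all tested compounds plus 3 SD, set per screening campaign, cut at about 16% in these data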;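 note: IDE supplied by intact live HEK cells; FP after avidin binding of uncleaved biotin substrate so inhibition keeps polarization high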
HNF4A DNA FP = change in binding of human HNF4 alpha to DNA | HNF4a-FITC DNA binding, fluorescence polarization, 1 h | activity change, % at 10 µM | actives 0.3% (n = 360,000); in the data active = activity change above about 30%, passing the limit was not always enough
IDE cell activ = IDE (human) activation, cell-based; activation, % at 5.96 µM; HEK cells, FAbeta-B cleavage, fluorescence polarization; 0% vehicle, 100% cell-free pure enzyme wells; actives 0.073% (n = 340,000); P14735;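 active = activation above the mean of all tested compounds plus 3 SD, set per screening campaign, cut at about 17% in these data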
CSN deneddyl inh = inhibitors of human CSN-mediated cullin deneddylation; inhibition, % at 12.5 µM; actives 0.38% (n = 360,000); AID 651999; Purified CSN, SCF-Nedd8-OG deneddylation, fluorescence polarization; Q92905;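 active = pattern-corrected inhibition above about 35%, with an unprinted fluorescence ratio check between 0.5 and 1.5, limit read from the data, passing the limit was not always enough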
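assay system = purified human Csn5 enzyme expressed in HEK293T cells | amount = 0.24 nM enzyme | buffer or medium = Tris/NaCl/DTT buffer, pH 7.5 | reagent = 10 nM SCFSkp2-Nedd8OG | compound = one concentration, 12.5 µM, 0.25% DMSO | times = 90 min reaction at room temperature | signal = FP | read-out basis = % inhibition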
Rpn11 block = Rpn11 (human) deubiquitinase inhibition | human 26S proteasome, Ub4-pepOG fluorescence polarization; 20S core pre-blocked with epoxomicin | inhibition, % at 20 µM | actives 0.59% (n = 360,000) | AID 588493;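 active = inhibition at 20 µM, scaled to each plate's controls, above about 33%, limit read from the data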
TPT1 inh = blocks Candida albicans tRNA 2'-phosphotransferase; recombinant caTPT1, FP RNA substrate dephosphorylation; inhibition, % at 5 µM; actives 0.81% (n = 300,000); AID 1962;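 active = inhibition above the mean of all tested compounds plus 3 SD, set per screening campaign, cut at about 24% in these data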
CSN5 deneddyl = validation of inhibitors of human CSN-mediated cullin deneddylation; shares compounds with CSN deneddyl inh; Csn5 deneddylation of SCF-Nedd8OG, fluorescence polarization, 90 min; inhibition, % at 16.6 µM; actives 62% (n = 540); AID 720654; in the data active = inhibition above about 50%
MMP2 cntr CSN = MMP-2 (human) inhibition, counter-screen for CSN hits. shares compounds with CSN deneddyl inh. actives 33% (n = 540). inhibition, % at 16.6 µM. recombinant MMP-2, FRET substrate fluorescence, 60 min;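 active = corrected plate-normalized z-score of 5 or more, or -5 or less, or inhibition of 15% or more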
Thrombin cntr = thrombin (bovine) inhibition, counter-screen for CSN hits. shares compounds with CSN deneddyl inh. bovine thrombin cleavage of Ub4-pepOG, fluorescence polarization. inhibition, % at 16.6 µM. actives 49% (n = 540). AID 720656;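 active = inhibition at or above a set limit, with a fluorescence interference ratio between 0.5 and a set maximum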
Target sequence (P00735 whole entry, looked up): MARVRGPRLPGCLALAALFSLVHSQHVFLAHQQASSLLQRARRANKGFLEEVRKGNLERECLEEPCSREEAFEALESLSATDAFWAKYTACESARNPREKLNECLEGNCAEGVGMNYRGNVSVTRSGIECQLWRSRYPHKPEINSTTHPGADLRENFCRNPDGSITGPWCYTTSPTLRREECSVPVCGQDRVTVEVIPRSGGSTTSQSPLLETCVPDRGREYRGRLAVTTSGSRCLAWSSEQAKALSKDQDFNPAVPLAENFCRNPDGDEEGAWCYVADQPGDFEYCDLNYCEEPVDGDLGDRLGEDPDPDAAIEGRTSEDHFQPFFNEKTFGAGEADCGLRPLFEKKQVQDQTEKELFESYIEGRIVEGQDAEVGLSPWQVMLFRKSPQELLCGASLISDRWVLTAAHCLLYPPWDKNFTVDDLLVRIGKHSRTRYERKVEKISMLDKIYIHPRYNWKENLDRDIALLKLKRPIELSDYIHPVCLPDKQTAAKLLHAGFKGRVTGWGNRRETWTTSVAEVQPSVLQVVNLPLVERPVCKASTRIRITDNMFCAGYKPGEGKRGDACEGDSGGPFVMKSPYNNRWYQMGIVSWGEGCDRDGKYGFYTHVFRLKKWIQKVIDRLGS
A number is an active result; . = inactive; / = not tested or not shown; + = active, no number.

SMILES | IDE cell inh | HNF4A DNA FP | IDE cell activ | CSN deneddyl inh | Rpn11 block | TPT1 inh | CSN5 deneddyl | MMP2 cntr CSN | Thrombin cntr
COc1ccc(-c2nnc(SCc3c(C)noc3C)o2)cc1 | . | . | . | . | . | . | / | / | /
O=[N+]([O-])c1ccc(/C=C/C2=NN(c3ccccc3)C(c3ccco3)C2)o1 (stereo not given) | / | . | . | 62 | / | / | . | . | 21
CCn1c(CNC(=O)c2ccco2)nnc1SCC(=O)Nc1cc(F)ccc1C | . | . | . | . | . | . | / | / | /
Cc1cc(C(=O)O)ccc1-c1ccc(/C=C2\NC(=O)N(Cc3ccc(F)cc3)C2=O)o1 | . | . | . | 36 | . | . | / | 17 | 16
Cc1ccc(-n2cccc2/C=C2\C(=N)N3N=C(c4ccco4)SC3=NC2=O)cc1 | . | . | . | 61 | / | . | . | 19 | .
Cc1nnn(-c2nonc2N)c1C(=O)N/N=C/c1ccccc1O | . | . | . | 44 | . | . | . | 23 | .
CCOc1ccc(C(=O)Nc2cc(-c3nc4ccccc4[nH]3)ccc2Cl)cc1[N+](=O)[O-] | . | . | . | 111 | . | . | / | . | .
O=[N+]([O-])c1cc2c(c([N+](=O)[O-])c1)Nc1ccccc1O2 | / | . | / | . | . | / | / | / | /
O=C(N/N=C\C=C\c1ccco1)c1cc(-c2ccc3ccccc3c2)n[nH]1 | . | . | . | 43.0 | . | . | 96.4 | . | .
Cc1ccc(-c2csc(NC(=O)/C=C/c3ccco3)c2C(=O)O)cc1 | . | . | . | 42.2 | . | . | 66.7 | . | .
CSc1ccc(S(=O)(=O)NCC(=O)OCC(=O)N(C)Cc2ccccc2)cc1[N+](=O)[O-] | . | . | . | . | . | . | / | / | /
COCCCN1C(=O)C(CC(=O)NCc2cccs2)CC(C(=O)N(C)C)=C1C (stereo not given) | / | . | / | . | . | / | / | / | /
COc1ccc(S(=O)(=O)NCC(c2ccc(C)cc2)N2CCN(C)CC2)cc1 (stereo not given) | . | . | . | . | . | . | / | / | /
O=C(O)CN1C(=O)/C(=C/c2ccc(SCc3ccccc3)o2)SC1=S | / | . | . | 87.2 | / | / | 88.3 | . | 96.4
COc1ccc(CN2C(=O)c3cccnc3C2Nc2cc(Cl)c(OC)cc2OC)cc1 (stereo not given) | . | . | . | . | . | . | / | / | /
CCCCn1c(NC(=O)c2ccccc2Cl)c(C#N)c2nc3ccccc3nc21 | . | 64.4 | . | 58.7 | . | . | 98.2 | . | .
Fc1ccc(Br)cc1C1C=C(c2ccc(Br)s2)Nc2ncnn21 (stereo not given) | . | . | . | . | . | . | / | / | /
Cc1cccn2c(=O)c(C=O)c(NCc3ccccc3)nc12 | . | . | / | . | . | . | / | / | /
O=C(CSc1n[nH]c(=O)[nH]c1=O)Nc1ccc2c(c1)C(=O)c1ccccc1C2=O | . | . | . | 48 | . | . | / | 69 | .
COc1ccc2c(Cl)c(C(=O)N/N=C/c3ccc4c(c3)OCO4)sc2c1 | . | . | . | . | . | . | / | / | /
CC(=O)Nc1cc(-c2cccc(C(=O)NCCN(C)C)c2)cn2c(-c3ccc(C(C)=O)cc3)cnc12 | / | . | / | . | . | / | / | / | /
Nn1cc(-c2ccccc2)nc1SCC(=O)Nc1ccc(S(N)(=O)=O)cc1 | . | . | . | . | . | . | / | / | /
C/C(=N\NC(=O)Cc1ccccc1Cl)c1cccnc1 | . | . | . | . | . | . | / | / | /
COc1ccc(CN2CCN(CCC(C)C)C(CCO)C2)cc1Cn1cncn1 (stereo not given) | . | . | . | . | . | . | / | / | /
O=C(O)CSc1cc(C(=O)c2ccccc2O)cn2c(=O)c3c4c(sc3nc12)CCCC4 | / | . | . | 43 | . | / | . | 42 | .
SMILES | IDE cell inh | HNF4A DNA FP | IDE cell activ | CSN deneddyl inh | Rpn11 block | TPT1 inh | CSN5 deneddyl | MMP2 cntr CSN | Thrombin cntr
CCc1cc(=O)oc2cc(C)c(CN3CCCC3)c(O)c12 | . | . | . | 37.1 | . | . | 89.4 | . | .
COc1cc(NCCCCCCN)c2ncccc2c1OC | / | . | . | 86 | . | / | / | . | .
Cc1c(CCC(=O)O)c(=O)oc2c(C)c3occ(-c4ccc(Br)cc4)c3cc12 | / | . | . | 38.7 | . | / | . | 29.6 | .
CCN(CC)c1ccc(C=Nc2ccc(N(C)C)cc2)c(O)c1 | . | . | . | 42 | / | . | 128 | . | 37
CCOc1ccc(/C=C2\SC(=S)NC2=O)cc1OC | . | . | . | . | . | . | / | / | /
Cc1cc(/C=N/NC(=O)C(O)(c2ccccc2)c2ccccc2)c(C)n1-c1cccc(C(=O)O)c1 | . | . | . | 41 | . | . | 59 | . | .
COc1cc(-c2nnc(SCc3cc(=O)oc4cc(O)c(O)cc34)o2)cc(OC)c1OC | . | . | . | 47.3 | . | . | / | 31.6 | 33.7
CC(C)(C)[C@H](N)C(=O)N[C@H]1CCC2C3CC=C4C[C@@H](O)CC[C@]4(C)C3CC[C@@]21C (stereo not given in full) | . | . | . | 49 | . | / | . | . | 16
Cc1ccc(CNc2ccc(O)cc2)cc1 | / | . | . | 38 | . | / | 87 | . | .
C=CCN(C(=O)c1csnn1)C(C(=O)NCc1ccc(F)cc1)c1sccc1C (stereo not given) | . | . | . | . | . | . | / | / | /
CN1CCN(S(=O)(=O)c2cccc(C(=O)N(C)CC(=O)Nc3ccc(Cl)c(Cl)c3)c2)CC1 | / | . | . | . | . | / | / | / | /
CCC(=O)Nc1cccc(NC(=O)CSc2nc3c(c(=O)n(C)c(=O)n3C)n2C)c1 | . | . | . | . | . | . | / | / | /
CN1CCCC1CCNc1ccc2c(=O)c3ccccc3oc2c1 (stereo not given) | . | . | . | . | . | . | / | / | /
CCN(CC)S(=O)(=O)c1ccc(=O)n(CC(=O)N2Cc3ccccc3CC2C(N)=O)c1 (stereo not given) | / | . | . | . | . | / | / | / | /
Cc1cc(N2CCN(C)CC2)ccc1NC(=O)c1cccc(S(=O)(=O)N2CCc3ccccc3C2)c1 | . | . | . | 108 | . | . | 53 | . | .
Cc1cc(-c2csc(NC(=O)c3ccc(=O)[nH]c3)n2)c(C)n1Cc1ccco1 | . | . | . | 39.6 | . | . | 98.4 | . | .
Cc1ccc(/C=C2\SC(=S)N(CC3CCCO3)C2=O)o1 (stereo not given) | . | . | . | 74 | / | . | 103 | 33 | 34
Cc1occc1C(=O)N/N=C/c1ccc(OCc2ccccc2)cc1 | . | . | . | . | . | . | / | / | /
Cc1ccc(NC(=O)CN2C(=O)S/C(=C/c3ccc(-c4cc(C(=O)O)ccc4C)o3)C2=O)cc1C | . | . | . | 64.0 | . | . | 75.9 | 18.3 | .
CCOc1ccc(/C=C/C2=Cc3c(sc(NC(=O)CSc4n[nH]c(N)n4)c3C#N)C(C)(C)C2)cc1 | . | 42 | . | 44 | / | 57 | 72 | . | 35
O=C1C(=O)c2cccnc2-c2ncccc21 | / | . | / | 59 | . | / | . | . | .
